Results published in the RNAGym collection of RNA variant scans (doi:10.1126/science.aae0568).
Fewer inactive variants are shown than the library holds.

B1: tRNA (parent)
chain: GUUCCGUUGGCGUAAUGGUAACGCGUCUCCCUCCUAAGGAGAAGACUGCGGGUUCGAGUCCCGUACGGAACG

Variants of: B1
Assay: yeast fitness relative to wild type (ratio to wild type); higher = fitter; tRNA-Arg(CCU), competitive growth, 37 C, YPD
Summary of the method: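 Gene amplicons from the start population and from each of six end populations were read by 100-nucleotide paired-end sequencing. Those end populations came from pooled Saccharomyces cerevisiae strains carrying tRNA-Arg(CCU) gene variants at the native locus, competed in YPD at 37°C for 24 hours. Fitness relative to wild type was worked out from changes in genotype frequencies. Genotypes needed ≥ 100 starting reads, and estimates < 0.5 were set to 0.5.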

Compared with U26G A40G U59G C62A, C11U C22U G58A C66U is higher in yeast fitness: no more than 0.5 for the first, 0.532 for the second.

Compared with U7C C61U A70G, C34A C61G G68C is lower in yeast fitness: 0.712 for the first, 0.538 for the second.

Going from C22A A42U C62U to C4U A36C G48A, the yeast fitness rises from 0.549 to 0.71.

Compared with C22U A65C, G23U G38C A57G is lower in yeast fitness: 0.708 for the first, no more than 0.5 for the second.

Going from A15C C22U U26G G52A to U13C C27U C55A A69U, the yeast fitness falls from 0.732 to no more than 0.5.

First: G9A A36C A45C
Second: U13G C22U C31A C62U A65C
The yeast fitness of the first is higher: 0.602 for the first, no more than 0.5 for the second.

C30A C34G A65U and C24U A37U G41C A70C cannot be ordered by yeast fitness: no more than 0.5 for the first, no more than 0.5 for the second.

First: U19C G48A C62A U64C
Second: G6A A15G
The yeast fitness of the first is lower: 0.636 for the first, 0.712 for the second.

Compared with A36G G41C C60G, A36C U54G is lower in yeast fitness: 0.682 for the first, 0.522 for the second.

U3A A20G G44A C49A U59A and U19A C22G A42G U54A G67A cannot be ordered by yeast fitness: no more than 0.5 for the first, no more than 0.5 for the second.

C5A G10C G17A A40U U54A and U3A G9C C33G A42U A43U A65C G68C cannot be ordered by yeast fitness: no more than 0.5 for the first, no more than 0.5 for the second.

Going from U3A A15G U19A G41A to A45U G48A, the yeast fitness rises from no more than 0.5 to 0.824.

Compared with G9A C29G C30G C46G, U13C G44A is higher in yeast fitness: no more than 0.5 for the first, 0.827 for the second.

First: G12C C31G
Second: U2C U26C C27G U28A A43U
The yeast fitness of the first is higher: 0.818 for the first, no more than 0.5 for the second.

Going from C24G C46U G58C C61U to G6A U35C G44A G48C C55G A69U, the yeast fitness falls from 0.597 to no more than 0.5.

First: C4A C29U C31U U54G A65U G67A
Second: U8C G18C A21C G63A
The yeast fitness of the first is lower: no more than 0.5 for the first, 0.587 for the second.

First: A14G A21C C33A A43U C62U
Second: C5U A20G U32G C33G C55U
The yeast fitness of the first is higher: 0.558 for the first, no more than 0.5 for the second.

Going from C24U A45G A57G to A20G G23A C24G C60G, the yeast fitness falls from 0.787 to no more than 0.5.

First: A21G C27A A37U G50A
Second: U26G A36U U47G C62U G68C
The yeast fitness of the first is higher: 0.531 for the first, no more than 0.5 for the second.

Compared with G39A G51C U59C, A14G U16G C24G U26C U47G G50C is higher in yeast fitness: no more than 0.5 for the first, 0.515 for the second.

C49A C60A A70C and U16A U19A A43C G56A cannot be ordered by yeast fitness: no more than 0.5 for the first, no more than 0.5 for the second.

C11U U32A C34A A43C C61U G68A and U7G A20G A21G G38C G50C cannot be ordered by yeast fitness: no more than 0.5 for the first, no more than 0.5 for the second.

C4G U16C U32A C46U G63C and C29A A40G A43G C55U C61U C66G cannot be ordered by yeast fitness: no more than 0.5 for the first, no more than 0.5 for the second.

Compared with G9A G39C C66U, C4U C55G A65G C66G is lower in yeast fitness: 0.606 for the first, no more than 0.5 for the second.

C11U A14U C27U A36U A43G C46U A65U and A21C G39A G52C C62U cannot be ordered by yeast fitness: no more than 0.5 for the first, no more than 0.5 for the second.

U8G U32C C33G and C27U C33U A40C C55A cannot be ordered by yeast fitness: no more than 0.5 for the first, no more than 0.5 for the second.

Compared with U35C G44A C46G G50C U53A, C5U U54A is higher in yeast fitness: 0.583 for the first, 0.699 for the second.

First: C29U U32C C46A
Second: C31G C33U A42G U64C A65G
The yeast fitness of the first is higher: 0.521 for the first, no more than 0.5 for the second.

A20G C24G C60A and C5G C30U C31G C61A A69U cannot be ordered by yeast fitness: no more than 0.5 for the first, no more than 0.5 for the second.

Going from A37C C60A A70G to U2A G48A C60U A69U, the yeast fitness falls from 0.592 to no more than 0.5.

A14G A20C A21U U28C and A20U C31U G38A A69C cannot be ordered by yeast fitness: no more than 0.5 for the first, no more than 0.5 for the second.

Compared with G25A G63A, G25A G63C is lower in yeast fitness: 0.949 for the first, 0.737 for the second.

Compared with C29U U47A A65C, A40C A57G A70C is higher in yeast fitness: no more than 0.5 for the first, 0.55 for the second.

Compared with U2A C33G A42C, A15G U32G A43C is lower in yeast fitness: 0.509 for the first, no more than 0.5 for the second.

U7A C34A A42C G58A and C5G A15G U16A A20G U28A C30A C33A A36U A69U cannot be ordered by yeast fitness: no more than 0.5 for the first, no more than 0.5 for the second.

Compared with A20G G25A C34A G50C, C22G U64A is higher in yeast fitness: 0.578 for the first, 0.696 for the second.

Going from C5U C22U C33U C61G to G56C G67U, the yeast fitness rises from no more than 0.5 to 0.524.

Going from C34G C49G to A15U C61A, the yeast fitness falls from 0.657 to 0.571.

First: G25A A45G G50C A69C
Second: U3A A14U
The yeast fitness of the first is lower: 0.526 for the first, 0.731 for the second.

First: C24U A36G C61U
Second: G41A C60A U64A
The yeast fitness of the first is higher: 0.655 for the first, no more than 0.5 for the second.

C11U U19A C61U G68A and G41A C49A C66A cannot be ordered by yeast fitness: no more than 0.5 for the first, no more than 0.5 for the second.

Compared with U19A U32C, U2C C11A A40C is lower in yeast fitness: 0.848 for the first, 0.553 for the second.
